# Apaf-1 inh – human Apaf-1 inhibition; O14727; reconstituted apoptosome caspase-3 activity, DEVD-Rh110 fluorescence; inhibition, % at 20 µM; hit rate 0.71% among 330,000; AID 489030; active = inhibition of at least 40% at 20 µM
#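 Assay system – apoptosome proteins · Medium – Hepes buffer, pH 7.5 · Also added – cytochrome c with DEVD-Rh110 · Timing – 30 min compound preincubation, 50 min activation, room temperature · Detection – Rh110 fluorescence, excitation 480 nm, emission 540 nm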
# UBC13 inh – blocks human UBC13 polyubiquitin chain formation. P61088. TR-FRET. inhibition, % at 20 µM. hit rate 0.47% among 330,000. AID 485273; in the data active = inhibition above about 45%, passing the limit was not always enough; inconclusive = no clear call, values can overlap the other calls
# Target sequence (P61088 whole entry, looked up): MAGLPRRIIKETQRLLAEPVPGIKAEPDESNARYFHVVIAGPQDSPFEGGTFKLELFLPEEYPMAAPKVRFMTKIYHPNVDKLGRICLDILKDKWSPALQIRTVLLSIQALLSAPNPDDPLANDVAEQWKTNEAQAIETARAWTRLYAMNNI
# ZTA counter – counter-screen for EBNA-1 inhibitors: inhibitors of Epstein-Barr virus ZTA; P03206; ZTA-DNA binding, fluorescence polarization; inhibition, % at 11 µM; hit rate 0.15% among 320,000; AID 2234; in the data active = inhibition above about 33%
# Target sequence (P03206 whole entry, looked up): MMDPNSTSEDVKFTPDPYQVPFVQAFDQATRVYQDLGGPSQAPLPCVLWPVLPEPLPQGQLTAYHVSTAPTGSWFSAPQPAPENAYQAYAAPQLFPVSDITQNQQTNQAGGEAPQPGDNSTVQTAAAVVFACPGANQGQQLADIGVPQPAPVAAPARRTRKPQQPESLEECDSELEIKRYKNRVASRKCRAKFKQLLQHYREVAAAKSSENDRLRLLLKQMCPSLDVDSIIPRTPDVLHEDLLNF
# PREPL inhibitor – inhibits the human prolyl oligopeptidase-like enzyme; Q4J6C6; recombinant PREPL, fluorescence polarization activity-based probe; inhibition, % at 5.96 µM; hit rate 0.68% among 320,000
# EBNA-1 inhibitor – blocks EBNA-1 binding to DNA | EBNA-1 DNA binding, fluorescence polarization | inhibition, % at 14.8 µM | hit rate 0.34% among 300,000 | AID 1950; in the data active = inhibition above about 28%
# PREPL confirm – confirmation of human PREPL enzyme inhibitors; AID 2803; inhibition, % at 5.96 µM; hit rate 67% among 2,000; shares compounds with PREPL inhibitor; recombinant PREPL, fluorescence polarization activity probe
# Hits are given with their value; n = inactive; u = inconclusive; x = not tested or not shown. Hits are enriched below; roughly 1.7% of the tested compounds scored in any of these assays. Cut-off read from the data, not from the text of the source, unless noted: active = inhibition above about 43%; inactive = the rest.
SMILES,Apaf-1 inh,UBC13 inh,ZTA counter,PREPL inhibitor,EBNA-1 inhibitor,PREPL confirm
CCc1nc2sc3c(=O)[nH]cnc3c2c2c1CSC(C)(C)C2,n,u,n,n,n,x
C#CCOCCOCCOCCNc1nc(N2CCOCC2)nc(N2CCN(C(=O)CCCCCCCCCCNC(=O)[C@@H](CCC(=O)O)n3cc(CCCCCN)nn3)CC2)n1,n,n,n,n,n,x
O=[N+]([O-])c1ccc(OCCN2CCCCCC2)cc1,n,n,n,n,n,x
CN1C(=O)NC(c2ccccc2[N+](=O)[O-])C2=C1CC(C)(C)CC2=O (stereo not given),n,n,n,n,n,x
Cc1occc1-c1nnc(SCc2nc3ccccc3c(=O)n2CC#N)n1C,n,n,n,43.2,n,n
CCC(CNc1cc(OC)cc2cccnc12)NC1CCCCC1 (stereo not given),x,x,n,54.3,n,44.0
Cc1ccc(C(=O)N(C)Cc2ccccc2)cc1S(=O)(=O)N1CCOCC1,n,n,n,n,n,x
N=C1/C(=C\c2ccc(OC(=O)c3ccccc3Cl)cc2)C(=O)N=C2SC(N3CCOCC3)=NN12,n,n,n,52.9,n,n
CCN(CC)S(=O)(=O)c1c(OC)cc(C)c(Cl)c1C,n,n,n,n,n,x
COc1cc(OC)cc(C(=O)Nc2ccc(N(C)C)c3ccccc23)c1,n,n,n,n,n,x
Cc1ccc([N+](=O)[O-])cc1-c1ccc2cccc(C)c2n1,n,n,n,n,n,x
Cc1ccc2c(c1)c1c(n2CC(O)CN2CCCCCC2)CCCC1 (stereo not given),n,n,n,44.7,n,n
Cc1cccc2cc(-c3ccccc3)c(-c3ccccc3)c[n+]12,x,x,n,57.9,n,45.6
Cc1ccc(C2(C)NC(=O)N(CC(=O)N(c3ccccc3)C3CCS(=O)(=O)C3)C2=O)cc1 (stereo not given),n,n,x,51.0,x,n
Cc1c(NC(=O)COC(=O)c2ncc(Cl)c(Cl)c2Cl)c(=O)n(-c2ccccc2)n1C,n,n,n,n,n,x
COc1ccc2cc(C(=O)C3CCCN(C(=O)c4cccnc4)C3)ccc2c1 (stereo not given),n,n,n,45.4,n,n
CCC1CCCCN1CCCNC(=O)C1CCCN(c2ncnc3c2nc2n3CCCCC2)C1 (stereo not given),n,n,n,n,n,x
CC(=O)Oc1cc(O)c2c(=O)c(OC(C)=O)c(-c3ccc(OC(C)=O)c(OC(C)=O)c3)oc2c1,n,n,n,44.5,n,n
C#CCOCCOCCOCCNc1nc(N2CCN(C(=O)[C@H]([C@@H](C)CC)n3cc([C@@H](N)CO)nn3)CC2)nc(N2CCN(C(=O)[C@H](Cc3ccc(O)cc3)n3cc([C@@H](N)CC(C)C)nn3)CC2)n1,n,n,n,n,n,x
Cc1cc(C)cc(NC(=O)CSc2nnc(CNC(=O)c3cccs3)o2)c1,n,n,n,n,n,x
CCCN1CCc2c(sc(NC(=S)NC(=O)c3ccccc3)c2C#N)C1,n,n,n,61.1,n,n
COc1ccc(/C=N/NC(=O)c2sccc2C)c2ccccc12,n,n,n,n,n,x
O=C1c2ccccc2NC(c2ccccc2Br)N1CCCN1CCOCC1 (stereo not given),n,n,n,n,n,x
Cc1ccc(C2(C)NC(=O)N(CC(=O)Nc3ccc4[nH]c(=O)[nH]c4c3)C2=O)cc1 (stereo not given),n,n,n,46.5,n,n
CCOc1ccc(-c2cnc(NCc3cccc4ccccc34)n2CCOC)cc1,n,n,n,47.4,n,n
SMILES,Apaf-1 inh,UBC13 inh,ZTA counter,PREPL inhibitor,EBNA-1 inhibitor,PREPL confirm
COc1cc(/C=C2/C(=N)N3OC(C)=CC3=NC2=O)ccc1OC(=O)c1ccco1,n,n,n,46.3,n,60.3
O=c1c2ccccc2c(C=NCCCN2CCOCC2)c(O)n1Cc1ccc2c(c1)OCO2,n,n,n,43.7,n,n
COC(=O)c1cc(NCc2c(F)cccc2Cl)ccc1N1CCOCC1,n,n,n,n,n,x
COc1ccc2cc(C(=O)C3CCCN(C(=O)C4=NN(C)C(=O)CC4)C3)ccc2c1 (stereo not given),n,n,n,43.5,n,n
C=CCn1c(SCc2ccccc2Cl)nnc1-c1sc2nc(C)cc(C)c2c1N,n,n,n,47.1,n,n
O=C(Nc1cccc(C(=O)N2CCN(c3ccc(F)cc3)CC2)c1)c1ccccc1,n,n,n,n,n,x
COc1ccc(NC(=O)c2sc3ncn(CC(=O)N4CCN(c5ccccn5)CC4)c(=O)c3c2C)cc1OC,n,n,n,58.4,n,49.3
COc1ccc(Cn2nnc3ccccc32)cc1,n,n,n,50.1,n,n
CCOC(=O)N1CCC(NC(=O)C2CCN(C(=O)c3cc4oc(C)cc4n3Cc3c(F)cccc3Cl)CC2)CC1,n,n,n,54.9,n,52.4
CN1C(=O)NC(c2ccccc2[N+](=O)[O-])C2=C1CCCC2=O (stereo not given),n,n,n,77.0,n,n
c1ccc2c(c1)CCN(c1nc3cc4c(cc3s1)OCCO4)C2,n,n,n,48.0,n,n
Cc1ccc(OCC(O)Cn2c(=N)n(CCN3CCOCC3)c3ccccc32)cc1 (stereo not given),n,n,n,45.0,n,n
CCOc1ccc(NC(=O)CN2C(=O)CCSc3ccc(S(=O)(=O)N4CCCC4)cc32)cc1,n,n,n,n,n,x
N#C/C(=C\c1ccc(-c2ccccc2[N+](=O)[O-])o1)C(N)=O,n,n,n,n,n,x
CC1(C)CC(=O)C(C(c2ccncc2)C2C(=O)CC(C)(C)CC2=O)C(=O)C1,n,n,n,n,n,x
COc1ccc(N(C(=O)c2snc(C(N)=O)c2N)C(CC(C)C)C(=O)NCC2CCCO2)cc1 (stereo not given),n,n,n,n,n,x
CC(C)CNC(=O)c1cc([N+](=O)[O-])ccc1N1CCOCC1,n,n,n,n,n,x
Nc1nnc(-c2ccco2)s1,n,n,n,n,n,x
CCOc1cc(C(=O)CCC(=O)OCC(=O)N2c3ccccc3NC(=O)C2(C)C)ccc1O,n,n,n,n,n,x
Cc1ccc(C)n1-c1ccc(C(=O)NN)s1,n,n,n,56.5,n,n
CC(C)(CNC(=O)c1cc([N+](=O)[O-])ccc1N1CCC(Cc2ccccc2)CC1)N1CCOCC1,n,n,n,45.0,x,n
Cc1cc(NC(=O)CCCC(=O)N(c2ccccc2)C(C(=O)NC2CCCCC2)c2cccs2)no1 (stereo not given),n,n,n,n,n,x
C=CC[n+]1c(-c2ccc(Cl)cc2Cl)csc1Nc1ccc(NC(C)=O)cc1,n,n,n,58.9,n,63.0
O=C1CCC(C(=O)N2CCN(c3ccc(F)cc3)CC2)CN1CC1CCCCC1 (stereo not given),n,n,n,n,n,x
Nc1nc(SCC(=O)c2ccc(Br)s2)n[nH]1,n,n,n,51.5,n,n
O=C(Nc1ccc(OCC(F)(F)C(F)F)c(C(F)(F)F)c1)c1ccccc1,n,n,n,n,n,x
COc1ccc(C(CCN2CCCC(C)C2)c2c(OC)cc(OC)c3c(C)cc(=O)oc23)cc1 (stereo not given),n,n,n,n,n,x
CCOC(=O)c1cc(-c2cccnc2)nn1-c1ccccn1,n,n,n,n,n,x

# Bioassay records: PubChem BioAssay, several laboratories
